Source: ChEMBL document CHEMBL1124311, “Synthesis and antiallergy activity of 4-(diarylhydroxymethyl)-1-[3-(aryloxy)propyl]piperidines and structurally related compounds” (J Med Chem, 1989)
Active and inactive are the calls of the source. The rule behind the calls is not given here.

Experiments:
[1] = tested on: Rattus norvegicus; assay: Oral antiallergy activity in the passive foot anaphylaxis (PFA) model of rat, at a dose of 3.16 (mg/kg); Activity equal to positive control group; format: functional, organism-based
[2] = tested on: Rattus norvegicus; assay: Oral antiallergy activity in the passive foot anaphylaxis (PFA) model of rat, at a dose of 10 (mg/kg); Activity greater than positive control group; format: functional, organism-based
[3] = tested on: Rattus norvegicus; assay: Oral antiallergy activity in the passive foot anaphylaxis (PFA) model of rat, at a dose of 1.0 (mg/kg); not significantly different from negative control group; format: functional, organism-based
[4] = tested on: Rattus norvegicus; assay: Oral antiallergy activity in the passive foot anaphylaxis (PFA) model of rat, at a dose of 3.16 (mg/kg); not significantly different from negative control group; format: functional, organism-based
[5] = tested on: Rattus norvegicus; assay: Oral antiallergy activity in the passive foot anaphylaxis (PFA) model of rat, at a dose of 10 (mg/kg); Activity between positive and negative control groups; format: functional, organism-based
[6] = tested on: Rattus norvegicus; assay: Oral antiallergy activity in the passive foot anaphylaxis (PFA) model of rat, at a dose of 3.16 (mg/kg); Activity between positive and negative control groups; format: functional, organism-based
[7] = tested on: Rattus norvegicus; assay: Oral antiallergy activity in the passive foot anaphylaxis (PFA) model of rat, at a dose of 10 (mg/kg); Activity equal to positive control group; format: functional, organism-based
[8] = species on record: Cavia porcellus; assay: Oral antiallergy activity in the guinea pig anaphylaxis (GPA) model, at a pretreatment time of 24 h; format: functional; conditions: read-out: PD50
Method in brief: (§1)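 Fasted, sensitized Dunkin-Hartley guinea pigs, randomized into control (N = 8) and test (N = 4) groups, dosed by gavage at 10 mL/kg in 0.5% Tween 80 in water; theophylline 100 mg/kg po as reference. At the stated pretreatment time, each animal was exposed to aerosolized 1% (w/v) egg albumin at 10 L air/min for up to 5 min. Protection meant no collapse within 5 min. PD50 was calculated by Litchfield–Wilcoxon.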

[9] = target: Histamine H1 receptor (Cavia porcellus, UniProt P31389); assay: Inhibitory activity against Tritiated [3H]- mepyramine binding to histamine H1 receptor in guinea pig cerebral cortex; format: tissue-based
Method in brief: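 Guinea pig (Dunkin-Hartley) cerebral cortex homogenized in cold 50 mM Na-K phosphate pH 7.5, centrifuged at 48000g three times, resuspended 30 mL buffer/g tissue. Six concentrations (1e-5 to 1e-10 M) run in triplicate. IC50 derived by regression of logit % control binding vs log concentration.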

[10] = species on record: Cavia porcellus; assay: Oral antiallergy activity in the guinea pig anaphylaxis (GPA) model, at a pretreatment time of 1 h; format: functional; conditions: read-out: PD50; method in brief: as §1
[11] = species on record: Cavia porcellus; assay: Oral antiallergy activity in the guinea pig anaphylaxis (GPA) model of, at a pretreatment time of 5 h; format: functional; conditions: read-out: PD50; method in brief: as §1
[12] = tested on: Rattus norvegicus; assay: Oral antiallergy activity in the passive foot anaphylaxis (PFA) model of rat, at a dose of 1.0 (mg/kg); Activity between positive and negative control groups; format: functional, organism-based
[13] = tested on: Rattus norvegicus; assay: Oral antiallergy activity in the passive foot anaphylaxis (PFA) model of rat, at a dose of 0.5 (mg/kg); not significantly different from negative control group; format: functional, organism-based

Histamine H1 receptor, sequence (P31389 whole entry): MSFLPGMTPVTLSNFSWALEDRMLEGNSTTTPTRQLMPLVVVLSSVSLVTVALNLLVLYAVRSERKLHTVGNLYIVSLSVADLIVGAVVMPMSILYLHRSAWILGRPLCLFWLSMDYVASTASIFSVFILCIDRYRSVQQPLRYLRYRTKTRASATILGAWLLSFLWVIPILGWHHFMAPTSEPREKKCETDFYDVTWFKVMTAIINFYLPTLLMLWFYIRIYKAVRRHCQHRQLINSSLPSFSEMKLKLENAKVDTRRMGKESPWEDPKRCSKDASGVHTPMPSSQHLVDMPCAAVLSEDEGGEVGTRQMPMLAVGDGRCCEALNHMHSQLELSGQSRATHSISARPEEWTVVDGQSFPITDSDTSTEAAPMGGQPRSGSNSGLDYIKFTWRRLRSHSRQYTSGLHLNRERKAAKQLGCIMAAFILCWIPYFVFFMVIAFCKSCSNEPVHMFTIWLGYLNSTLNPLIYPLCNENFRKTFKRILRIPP

Compound	PFA [2]	PFA [3]	PFA [4]	PFA [6]	PFA [7]	further results
CCOC(=O)Nc1ccc(OCCCN2CCC(C(O)(c3ccc(F)cc3)c3ccc(F)cc3)CC2)cc1	Activity equal to positive control group	Activity equal to positive control group				PFA [1]: Activity equal to positive control group
CC(=O)Cc1ccc(OCCCN2CCC(C(O)(c3ccc(F)cc3)c3ccc(F)cc3)CC2)cc1	Activity greater than positive control group		Activity greater than positive control group			
CCOC(=O)c1ccccc1OCCCN1CCC(C(O)(c2ccc(F)cc2)c2ccc(F)cc2)CC1		Activity between positive and negative control groups		Activity between positive and negative control groups		PFA [5]: Activity between positive and negative control groups
Cc1cccc(OCCCN2CCC(C(O)(c3ccc(F)cc3)c3ccc(F)cc3)CC2)c1		Activity between positive and negative control groups		Activity between positive and negative control groups		PFA [5]: Activity between positive and negative control groups
CC(C)(C)C(=O)c1ccc(OCCCN2CCC(C(O)(c3ccc(F)cc3)c3ccc(F)cc3)CC2)cc1			Activity equal to positive control group		Activity equal to positive control group	
Oc1ccccc1OCCCN1CCC(C(O)(c2ccc(F)cc2)c2ccc(F)cc2)CC1			Activity equal to positive control group		Activity equal to positive control group	
COc1cc(C(C)=O)ccc1OCCCN1CCC(C(O)(c2ccccc2)c2ccccc2)CC1	Active	inactive				PFA [1]: Active; ED50 [8]: 1.4 mg/kg; IC50 [9]: 42 nM; ED50 [10]: 0.57 mg/kg; ED50 [11]: 0.35 mg/kg
CCc1ccc(OCCCN2CCC(C(O)(c3ccc(F)cc3)c3ccc(F)cc3)CC2)cc1		Activity between positive and negative control groups		Activity between positive and negative control groups	Activity between positive and negative control groups	
CSc1ccc(OCCCN2CCC(C(O)(c3ccc(F)cc3)c3ccc(F)cc3)CC2)cc1			Activity equal to positive control group		Activity equal to positive control group	
CCC(=O)c1ccc(OCCCN2CCC(C(O)(c3ccc(F)cc3)c3ccc(F)cc3)CC2)cc1	Activity equal to positive control group	Activity equal to positive control group				PFA [1]: Activity equal to positive control group
COc1ccccc1OCCCN1CCC(C(O)(c2ccc(F)cc2)c2ccc(F)cc2)CC1				Activity between positive and negative control groups		PFA [12]: Activity between positive and negative control groups
Nc1ccc(OCCCN2CCC(C(O)(c3ccc(F)cc3)c3ccc(F)cc3)CC2)cc1	Activity between positive and negative control groups	Activity between positive and negative control groups		Activity between positive and negative control groups		
CC(C)Oc1ccccc1OCCCN1CCC(C(O)(c2ccc(F)cc2)c2ccc(F)cc2)CC1				Activity between positive and negative control groups		PFA [12]: Activity between positive and negative control groups
O=C(O)CCc1ccc(OCCCN2CCC(C(O)(c3ccc(F)cc3)c3ccc(F)cc3)CC2)cc1	Activity between positive and negative control groups					PFA [1]: Activity between positive and negative control groups; PFA [13]: Activity between positive and negative control groups; PFA [12]: Activity between positive and negative control groups
CNC(=O)Nc1ccc(OCCCN2CCC(C(O)(c3ccc(F)cc3)c3ccc(F)cc3)CC2)cc1			Activity equal to positive control group		Activity equal to positive control group	
COc1ccc(OCCCN2CCC(C(O)(c3ccc(F)cc3)c3ccc(F)cc3)CC2)cc1			Activity equal to positive control group		Activity equal to positive control group	
